This is an account of results in ChEMBL document CHEMBL1138180, “Design and synthesis of new tetrazolyl- and carboxy-biphenylylmethyl-quinazolin-4-one derivatives as angiotensin II AT1 receptor antagonists” (J Med Chem, 2006).

The source made the active and inactive calls. The rule behind the calls is not given here.

The target of experiment [1] is T1, Type-1 angiotensin II receptor (Homo sapiens) (UniProt P30556).
T1 sequence (whole entry): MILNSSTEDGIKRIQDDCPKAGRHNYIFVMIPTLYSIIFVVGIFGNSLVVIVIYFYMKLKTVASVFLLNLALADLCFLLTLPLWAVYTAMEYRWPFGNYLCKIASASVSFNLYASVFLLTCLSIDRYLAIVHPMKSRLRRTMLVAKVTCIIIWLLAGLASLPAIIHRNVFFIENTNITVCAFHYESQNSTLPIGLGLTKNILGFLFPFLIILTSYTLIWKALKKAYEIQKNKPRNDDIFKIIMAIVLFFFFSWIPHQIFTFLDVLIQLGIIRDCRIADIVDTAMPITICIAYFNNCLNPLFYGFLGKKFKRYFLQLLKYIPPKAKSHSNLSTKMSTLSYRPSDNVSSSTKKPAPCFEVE
The experiment in a line: Displacement of [125I]-Sar(1)Ile(8)-Ang 2 from human AT1 receptor in CHO cells. It is filed as cell-based. A digest of the protocol: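 Membranes from CHO cells stably expressing human AT1 receptor, in 50 mM Tris-HCl pH 7.4 with 100 mM NaCl, 6 mM MgCl2 and 0.1% BSA. ~50 µg protein incubated 1 h at room temperature with 0.15 nM 125I-Sar1Ile8-Ang II, with or without competitor at 10 µM final. Bound ligand separated by centrifugation, counted as cpm. Control had DMSO and no competitor. Mean cpm ± SEM.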

For experiment [2], the system named is Rattus norvegicus. The experiment in a line: Reduction of the systolic blood pressure in normotensive Sprague-Dawley rat at 3 mg/kg, ip. Set-up: dose 3 mg/kg. The following applies: Artery. It is filed as functional, organism-based. A digest of the protocol: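 Normotensive male rats (230-250 g), n = 6 per group, given a single ip dose of 3 mg/kg in 0.1 mL DMSO, with a DMSO vehicle control. Systolic BP measured 2 h later by tail-cuff in conscious, cage-acclimatized rats in a 31-32 °C chamber. Mean % reduction versus control reported; ANOVA/LSD.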

Experiment [3] has as its system Rattus norvegicus. The experiment in a line: Reduction of the systolic blood pressure in hypertensive Sprague-Dawley rat at 3 mg/kg, ip. It is filed as functional, organism-based. Further details: dose 3 mg/kg. The following applies: Artery. A digest of the protocol:
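Male rats (230-250 g) made hypertensive with DOCA 10 mg/kg sc daily plus 8% NaCl diet for 3-4 weeks. Single ip dose of 3 mg/kg in 0.1 mL DMSO, n = 6 per group. Systolic BP measured by tail-cuff in conscious rats 24 h before and 2 h after dosing. Normotensive and hypertensive DMSO controls included. Mean ± SE, ANOVA/LSD.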

As for `O=c1[nH]c2ccccc2c(=O)n1Cc1ccc(-c2ccccc2-c2nn[nH]n2)cc1`, the outcome (in experiment [1]; in the experiment with Rattus norvegicus [2]; in the experiment with Rattus norvegicus [3]) was Active.
As for `CCCCc1nc(Cl)c(CO)n1Cc1ccc(-c2ccccc2-c2nnn[nH]2)cc1`, the outcome (in experiment [1]; with Rattus norvegicus [2]; in the experiment with Rattus norvegicus [3]) was Active.
On to `CSc1nc2ccccc2c(=O)n1Cc1ccc(-c2ccccc2C(=O)O)cc1`, for which the outcome (in experiment [1]; in the experiment with Rattus norvegicus [2]; in the experiment with Rattus norvegicus [3]) was Active.
For `CSc1nc2ccccc2c(=O)n1Cc1ccc(-c2ccccc2-c2nn[nH]n2)cc1`, the result (in experiment [1]; with Rattus norvegicus [2]; in the experiment on Rattus norvegicus [3]) was Active.
Take `Oc1nc(SCc2ccc(-c3ccccc3-c3nn[nH]n3)cc2)nc2ccccc12`: in experiment [1], the result was inactive.
